In the library only some 4.3% were active in any assay of this set; here they are far more common.
Rin1-Abl PPI inh – inhibitors of Rin1-Abl protein binding, primary screen, biochemical, TR-FRET | Tyrosine-protein kinase ABL1 (Homo sapiens) + Ras and Rab interactor 1 (Homo sapiens), … | inhibition, % at 7.35 µM | 0.4% of 360,000 active; in the data active = inhibition above about 5%, passing the limit was not always enough
RBBP9 inhibitor – human RBBP9 inhibitors, primary screen, biochemical, fluorescence polarization, FP-Rh probe, HTS; Serine hydrolase RBBP9 (Homo sapiens), O75884; recombinant RBBP9; inhibition, % at 7.94 µM; 0.2% of 220,000 active;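 active = inhibition above the campaign mean of all tested compounds plus 3 SD, cut at about 14% in these data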;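 also: plate controls were DMSO wells with RBBP9 for no effect and wells lacking RBBP9 protein for full effect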
Target sequence (O75884 whole entry, looked up): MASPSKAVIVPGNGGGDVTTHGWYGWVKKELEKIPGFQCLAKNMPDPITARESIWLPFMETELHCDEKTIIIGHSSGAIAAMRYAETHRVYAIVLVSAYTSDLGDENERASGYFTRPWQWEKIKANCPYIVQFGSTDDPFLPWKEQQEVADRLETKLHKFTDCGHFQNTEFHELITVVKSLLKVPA
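Test system: recombinant human RBBP9; Timing: 30 min then 45 min, 25 °C; Detection: fluorescence polarization; Control set: RBBP9 with DMSO as uninhibited control, no-protein wells as full inhibition; Compound dosing: one concentration, 7.94 µM nominal, 0.794% DMSO; Probe or stimulus: FP-Rh activity-based probe, 375 nM before mixing.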
SUMO HTRF inh – inhibitors of in vitro SUMOylation cascade, primary screen, biochemical, HTRF, uHTS. AID 2006, 2009. 0.36% of 290,000 active. HTRF SUMOylation assay, SAE1/SAE2 + UBC9. inhibition, % at 35 µM. SUMO-conjugating enzyme UBC9 (Homo sapiens), P63279; in the data active = inhibition above about 50%, passing the limit was not always enough
UBC13 polyUb – UBC13 polyubiquitin chain formation inhibitors, primary screen, biochemical, TR-FRET, uHTS | Ubiquitin-conjugating enzyme E2 N (Homo sapiens), P61088 | inhibition, % at 20 µM | 0.47% of 330,000 active; in the data active = inhibition above about 45%, passing the limit was not always enough
Target sequence (P61088 whole entry, looked up): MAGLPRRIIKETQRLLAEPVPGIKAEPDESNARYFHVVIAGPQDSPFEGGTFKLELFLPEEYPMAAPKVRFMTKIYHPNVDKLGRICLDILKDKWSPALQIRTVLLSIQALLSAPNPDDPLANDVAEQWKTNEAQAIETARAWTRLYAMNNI
PREPL inh – PREPL enzyme inhibitors, primary screen, biochemical, fluorescence polarization. 0.68% of 320,000 active. inhibition, % at 5.96 µM. AID 2751, 2010. recombinant PREPL, fluorescence polarization activity-based probe. Prolyl endopeptidase-like (Homo sapiens), Q4J6C6; in the data active = inhibition above about 43%;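 also: 0% = enzyme with DMSO and 100% = wells lacking enzyme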
ALR H2O2 inh – inhibitors of human ALR sulfhydryl oxidase, primary screen, biochemical, H2O2 detection, HRP-luminol luminescence, single point. 3.8% of 290,000 active. purified ALR, DTT oxidation. inhibition, % (no concentration beside the values);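 active = mean replicate inhibition above about 79%, with every replicate also reaching it, limit read from the data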
Target sequence (P55789 whole entry, looked up): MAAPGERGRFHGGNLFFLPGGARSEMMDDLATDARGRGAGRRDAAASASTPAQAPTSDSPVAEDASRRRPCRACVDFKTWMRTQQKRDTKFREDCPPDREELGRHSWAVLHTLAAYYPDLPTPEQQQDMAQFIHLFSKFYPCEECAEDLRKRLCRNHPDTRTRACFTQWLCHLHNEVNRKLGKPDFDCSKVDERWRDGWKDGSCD
Numbers without * were called inactive; ? = inconclusive; . = no result shown.

SMILES	Rin1-Abl PPI inh	RBBP9 inhibitor	SUMO HTRF inh	UBC13 polyUb	PREPL inh	ALR H2O2 inh
COc1ccc([C@H]2C[C@H](n3cc(COC(=O)c4ccccc4)nn3)[C@@H](O)CN2CC2CCCCC2)cc1	-1	.	.	.	.	.
COc1ccc(C2=CSC3=NCCN23)cc1Cl	2	.	12	-11	3	13
CCCCSCCCNC(=S)Nc1ccccc1C	-1	-7	2	3	13	77*
O=C(Nc1ccc(O)cc1)c1cccc(Oc2ccc([N+](=O)[O-])cc2)c1	5	-6	-16	4	19	99*
C/C(=N\Nc1ccc(C)c(Cl)c1)c1cccnc1	0	.	15	2	27	99*
CN(C)c1ccc(/C=c2\sc3n(c2=O)CCCN=3)cc1	-18	-1	-10	-42	31	99*
O=C(NCc1cc(Cl)cc(Cl)c1)c1csc([C@@H]2O[C@H](CO)[C@H](O)[C@H](O)[C@H]2O)n1	-4	.	.	.	.	.
COc1ccc(CN2CC(C(N)=O)Oc3ccccc32)cc1F (centres undefined)	3	.	-6	5	3	98*
NNC(=O)c1cc(NS(=O)(=O)c2cccs2)cc(NS(=O)(=O)c2cccs2)c1	2	.	.	-16	16	41
N=c1c2cn[nH]c2nc(SCC(=O)c2ccc(Br)cc2)n1-c1ccc(Br)cc1	0	-9	54*	-4	-8	-4
O=C(Cn1cnc2ccccc2c1=O)N/N=C/c1ccc(Br)cc1	1	-15	7	6	1	-4
Cc1ccc(C)c(S(=O)(=O)N2CCCC2CNC(=O)C(=O)NCc2ccccc2C)c1 (centres undefined)	-2	.	.	1	12	-3
NNC(=S)Nc1ccc(S(=O)(=O)N2CCOCC2)cc1	2	-7	21	-8	9	98*
O=C(NC(=S)N1CCN(c2ccc(O)cc2)CC1)c1ccco1	0	.	.	-4	2	99*
O=C(OCn1ncc(Cl)c(Cl)c1=O)c1cccc(C(F)(F)F)c1	2	-12	1	13	15	97*
Cc1cccc(NCc2ccc([N+](=O)[O-])s2)c1	-1	.	16	6	21	98*
Cn1c(=NC(=O)CSCC(=O)N2CCCC2)sc2ccccc21	0	0	11	-3	-2	-8
Cc1nnc(SCC(=O)Nc2ccc(N3CCOCC3)cc2)n1Cc1ccccc1	2	.	.	1	3	99*
COc1ccc(/C=C/c2cccc[n+]2C)c(O)c1	-4	.	10	-45	-1	.
COc1ccc(N2CCN(S(=O)(=O)c3c(C(=O)N4CCOCC4)c(C)n(C)c3C)CC2)cc1	-7	.	-6	-3	12	43
CC(=O)c1c(C)[nH]c(C(=O)Nc2cccc(C(F)(F)F)c2)c1C	-2	.	-17	4	11	-1
COc1cc(/C=N\NC(=O)c2ccc(Cn3nc([N+](=O)[O-])c(Cl)c3C)o2)ccc1O	-6	-4	-4	1	29	95*
Cc1n[nH]c(=O)c2c(NC(=O)CSc3nn(-c4ccc(F)cc4)c(=S)s3)oc(C)c12	-3	.	.	-11	-13	99*
COC(=O)c1cc(NS(=O)(=O)c2ccc(C(C)C)cc2)ccc1N1CCOCC1	-1	-1	23	?	-10	4
Nc1ccc2oc(=O)c(-c3ccccc3)cc2c1	2	.	20	-16	2	98*
SMILES	Rin1-Abl PPI inh	RBBP9 inhibitor	SUMO HTRF inh	UBC13 polyUb	PREPL inh	ALR H2O2 inh
COc1cc(OC)cc(C(=O)N2CCCC(Nc3ccc(F)cc3)C2)c1 (centres undefined)	0	.	-11	-5	9	99*
CC1C(=O)N(Cc2cn(CC3CCCCC3)nn2)CCS(=O)(=O)N1Cc1ccc(-c2cccc(CO)c2)cc1 (centres undefined)	-1	.	.	.	.	.
COc1ccccc1/C=C/C=N/n1c(-c2n[nH]c3c2CCC3)n[nH]c1=S	-2	-13	0	-9	13	5
O=C(CCN1C(=O)c2ccccc2C1=O)c1ccccc1	4	.	.	.	.	.
Cc1cc(O)cc(C)c1NS(=O)(=O)c1ccc2ccccc2c1	0	.	8	-1	-7	79*
O=C(Nc1ccccc1O)c1cc(S(=O)(=O)N2CCOCC2)ccc1Cl	2	-10	-2	0	-6	44
Cc1nn(CC(C)C)c(Cl)c1C(=O)NCC1CCCO1 (centres undefined)	-4	.	.	.	.	.
Cc1cccc(NC(=O)Nc2cc(C)on2)c1	-3	-7	10	-3	16	0
CCC(=O)NC(c1ccccc1OC)c1ccc2cccnc2c1O (centres undefined)	14*	-5	-68	-8	12	31
Cc1ccc2c(CC(=O)NCC(=O)Nc3c(C)cccc3C)coc2c1	3	.	.	0	7	9
CCOC(=O)C1CCCN(c2c(NCCN(CC)c3ccccc3)c(=O)c2=O)C1 (centres undefined)	-3	-4	-5	2	-3	.
C=CCOc1ccc(CNn2cn[nH]c2=S)cc1OC	-2	-3	-11	5	14	-22
CCCN(CC(=O)Nc1ccccc1C)C(=O)c1cc2ccccc2oc1=O	0	.	.	.	.	.
O=C(O)CCc1ccc(-c2ccccc2)n1NC(=O)c1sc2ccccc2c1Cl	-5	-5	18	-5	14	98*
COc1nc(Oc2ccc(/C=N/O)cc2)nc(N(C)C)n1	4	-2	15	-3	3	99*
COC(=O)c1ccc(OC(=O)c2ccccn2)cc1	2	-7	14	-5	14	96*
O=C(CC(SCCO)c1ccc(F)cc1)c1ccco1 (centres undefined)	-4	-3	24	2	-10	89*
COc1cccc(OC)c1OCC(=O)Nc1ccc(S(=O)(=O)N2CCCC2)cc1	1	.	.	7	4	1
CCOC(=O)C1=C(C)N=c2s/c(=C\c3ccc(OCC(=O)O)cc3)c(=O)n2C1c1ccccc1 (centres undefined)	-2	.	23	-24	3	98*
C=CCn1c(SCC(=O)c2ccc(OC)cc2)nnc1-c1ccc2c(c1)OCO2	-1	-5	-4	-21	2	98*
O=C(NCc1cccc(OC(F)(F)F)c1)c1ccc2c(c1)S(=O)(=O)c1cc(Cl)ccc1C2=O	6	.	.	-6	17	-1
CC(Sc1ccccc1)C(=O)N1CCN(S(=O)(=O)c2ccc(Cl)cc2)CC1 (centres undefined)	0	.	-6	4	15	.
O=C(OCCOCCN=C1NS(=O)(=O)c2ccccc21)c1ccc(F)cc1	2	.	3	0	-3	-2
CCS(=O)(=O)C1=NSC2=NC(=O)/C(=C\c3ccc(OS(=O)(=O)c4ccccc4)c(OC)c3)C(=N)N21	-4	.	-2	-19	-4	97*
CCOC(=O)CNC(=S)N(CCCN1CCCCCC1)Cc1cccs1	3	-9	3	4	-3	1
COc1cccc(/C=N/n2c(C3CCCCC3)n[nH]c2=S)c1O	0	.	-2	2	.	92*
O=C(CN1CCCC1)Nc1c(C(=O)C2CC2)oc2ccccc12	1	7	18	2	-35	2
